This note sets out measurements from PubChem BioAssay.

Each structure is given as a SMILES string. Calls of active or inactive are those of the source.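 The calls were made as follows, unless noted: active = Her2 level under about 52% in both replicate screens, with viability over 70% of control (limit read from the data); inconclusive = Her2 under the limit in one screen only, or viability under 70%; inactive = Her2 level above the set limit.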

Experiment [1] can be described thus: Her2 expression decrease, cell viability multiplex – SKBR3 breast tumor cells, AlphaScreen, ATP viability, primary screen (AID 461).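 As to Her2 level: lower value means less Her2 protein in the cells.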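 As to viability: percent of carrier control wells set as 100% viability.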 The following applies: SKBR3 Her2 protein level, 18-24 h, measured here: SKBR3 viability, ATP luminescence, at 10 µM. (In general: Bead proximity is the source of the signal in Alpha formats.)
In experiment [2] the target is Receptor tyrosine-protein kinase erbB-2 (Homo sapiens) (UniProt P04626). The description is as above. The following applies: 18-24 h, at 10 µM, stronger effect = lower value.
Experiment [3] can be described thus: reduced viability of SK-BR-3 breast cancer cells – cell-based, 24 h, human, pilot screen (AID 572;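 active = viability at or below 10% of carrier control in both of two separate runs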;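 also: compound exposure lasted between 18 and 24 h rather than exactly 24 h; 100% = carrier-treated control wells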). Particulars: SK-BR-3 viability, CellTiter-Glo luminescence, at 10 µM, stronger effect = lower value. (In general: In ATP-based viability assays light output follows the ATP content of the culture.)
Experiment [4] is described as follows: HUVEC growth inhibition – cell-based, human, primary screen (AID 575;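 active = viability at or below 30% in both replicate assays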;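 also: 100% = median of untreated cell wells with 0.1% DMSO on each plate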). Particulars: HUVEC proliferation, CellTiter-Glo luminescence, 72 h; at 10 µM; stronger effect = lower value. In a few lines:
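Test system: primary human umbilical vein endothelial cells; medium: endothelial basal medium with 2% FBS plus growth supplements; dosing: 10 µM compound only; times: 72 h treatment at 37 °C; signal: CTG luminescence; read-out: % viability relative to median vehicle-well signal on each plate; control set: vehicle and MePR control wells; plate: 384-well, collagen-coated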

Experiment [5] is described as follows: H69AR cell proliferation blockers – human, duplicate replicates, primary screen (AID 580;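 active = viability at or under a set limit in both replicates, limit being median viability minus 3 SD, cut at about 48% in these data, passing the limit was not always enough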;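 also: 100% = mean luminescence of untreated wells and 0% = no signal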). Particulars: H69AR lung tumor cells viability, ATP luminescence, 72 h; at 10 µM; stronger effect = lower value.
The nature of experiment [6]: MRP1 drug-resistance reversers in H69AR cells – cell-based, doxorubicin co-treatment, pilot screen (AID 601;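 active = viability loss from added drug above about 55%, and viability with drug at most 40%, in both replicates, limit read from the data, passing the limit was not always enough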). Particulars: CellTiter-Glo, 72 h, at 10 µM; for differential viability (reversal): stronger effect = higher value.
Experiment [7] can be described thus: yeast transport mutant growth inhibition pilot in 384-well plates, post-Golgi transport modulator project (AID 636; in the data active = inhibition above about 31%). Particulars: absorbance 615 nm, about 18 h, stronger effect = higher value.
The nature of experiment [8]: growth suppression of yeast trafficking mutant, preliminary HTS, modulators of trafficking downstream of Golgi apparatus project, 1536-format plate, OD 615 nm (AID 637; in the data active = inhibition above about 30%). Particulars: yeast transport mutant growth, absorbance 615 nm, 18 h; stronger effect = higher value.
Where [9] appears, read: H69AR cells + 2 uM doxorubicin, measured here: viability with 2 uM doxorubicin, stronger effect = lower value.
[10] abbreviates: H69AR cells, compound alone cytotoxicity.

Chain of Receptor tyrosine-protein kinase erbB-2 (Homo sapiens) (P04626 whole entry, looked up): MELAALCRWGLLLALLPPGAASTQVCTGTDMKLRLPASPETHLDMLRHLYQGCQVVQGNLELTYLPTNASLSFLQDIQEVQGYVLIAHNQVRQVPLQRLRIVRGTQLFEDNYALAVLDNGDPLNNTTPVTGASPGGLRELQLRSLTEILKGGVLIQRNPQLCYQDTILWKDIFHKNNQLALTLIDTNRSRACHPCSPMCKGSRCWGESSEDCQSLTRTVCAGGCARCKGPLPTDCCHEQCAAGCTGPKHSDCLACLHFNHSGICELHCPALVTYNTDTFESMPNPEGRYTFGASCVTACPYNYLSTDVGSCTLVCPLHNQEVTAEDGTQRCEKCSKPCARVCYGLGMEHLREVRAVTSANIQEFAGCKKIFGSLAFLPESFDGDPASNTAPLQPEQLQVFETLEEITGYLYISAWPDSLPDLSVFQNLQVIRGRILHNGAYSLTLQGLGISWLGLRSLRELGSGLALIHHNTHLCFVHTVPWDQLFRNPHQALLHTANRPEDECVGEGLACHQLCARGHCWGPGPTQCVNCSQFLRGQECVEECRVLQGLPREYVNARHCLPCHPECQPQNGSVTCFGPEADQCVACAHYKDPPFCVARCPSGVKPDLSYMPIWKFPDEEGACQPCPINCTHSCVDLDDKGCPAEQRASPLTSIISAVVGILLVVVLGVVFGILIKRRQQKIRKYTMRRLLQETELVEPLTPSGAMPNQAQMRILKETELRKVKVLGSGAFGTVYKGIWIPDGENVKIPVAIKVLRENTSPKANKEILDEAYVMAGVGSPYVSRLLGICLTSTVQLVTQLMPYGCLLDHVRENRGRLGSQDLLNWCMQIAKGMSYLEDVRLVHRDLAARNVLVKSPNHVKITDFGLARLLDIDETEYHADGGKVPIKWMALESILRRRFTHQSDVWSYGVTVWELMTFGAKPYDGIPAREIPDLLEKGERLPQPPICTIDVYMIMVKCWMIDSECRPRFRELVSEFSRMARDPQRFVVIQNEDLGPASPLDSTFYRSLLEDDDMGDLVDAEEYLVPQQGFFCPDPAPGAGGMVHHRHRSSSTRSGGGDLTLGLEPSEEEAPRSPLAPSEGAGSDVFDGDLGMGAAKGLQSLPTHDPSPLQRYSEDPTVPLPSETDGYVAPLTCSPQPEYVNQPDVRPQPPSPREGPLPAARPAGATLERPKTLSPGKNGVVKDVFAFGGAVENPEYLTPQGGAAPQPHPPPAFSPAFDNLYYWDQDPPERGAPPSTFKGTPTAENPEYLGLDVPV

Take `CCOC(=O)/C(C#N)=C1\Nc2ccccc2N=C1N(CC(C)C)CC(C)C`: the viability in experiment [1] was 80%; in experiment [3], 80% (inactive); in experiment [4] it was 86.2% (inactive); in experiment [5] it was 84.2% (inactive); in experiment [6] (setting [9]), 89.6%; in experiment [6] (setting [10]) it was 84.2%. In addition, in experiment [2], the Her2 level is 104% (inactive). In experiment [6] (H69AR cells + 2 uM doxorubicin), the differential viability (reversal) is -5.4% (inactive). The inhibition in experiment [7] is -4.13% (inactive); in experiment [8], -2.79% (inactive).
Take `Cc1cc(C(F)(F)F)nn1Cc1ccc(C(=O)NCc2ccco2)o1`: the viability in experiment [1] is 97%; in experiment [3], 97% (inactive); in experiment [4], 95.3% (inactive); in experiment [5] it was 89.9% (inactive); in experiment [6] (setting [9]) it was 89.5%; in experiment [6] (setting [10]), 89.9%. Besides, the Her2 level in experiment [2] was 105% (inactive). The differential viability (reversal) in experiment [6] (H69AR cells + 2 uM doxorubicin) is 0.38% (inactive). Further, the inhibition in experiment [7] was -0.53% (inactive); in experiment [8], 0.82% (inactive).
On to `COc1ccc(C(=O)c2ccccc2)c(O)c1`, for which the viability in experiment [1] was 86.5%; in experiment [3] it was 86.5% (inactive); in experiment [4], 97.7% (inactive); in experiment [5], 106% (inactive); in experiment [6] (setting [9]), 92%; in experiment [6] (setting [10]), 106%. Also, in experiment [2], the Her2 level is 110% (inactive). The differential viability (reversal) in experiment [6] (H69AR cells + 2 uM doxorubicin) is 13.6% (inactive). Further, the inhibition was -3.33% (inactive) in experiment [7] and 22.7% (inactive) in experiment [8].
For `O=C1CCCC(O)=C1C=Nc1ccc2c(c1)oc1ccccc12`, the viability in experiment [1] was 102%; in experiment [3] it was 102% (inactive); in experiment [4] it was 63.7% (inactive); in experiment [5] it was 88.7% (inactive); in experiment [6] (setting [9]), 100%; in experiment [6] (setting [10]) it was 88.7%. Besides, in experiment [2], the Her2 level was 101% (inactive). Moreover, the differential viability (reversal) in experiment [6] (H69AR cells + 2 uM doxorubicin) is -11.3% (inactive). Besides, the inhibition is -5.87% (inactive) in experiment [7] and 1.11% (inactive) in experiment [8].
As to `Nc1nc(C2C(=O)CCCC2=O)cs1`, the viability in experiment [1] was 97.5%; in experiment [3] it was 97.5% (inactive); in experiment [4] it was 102% (inactive); in experiment [5], 103% (inactive); in experiment [6] (setting [9]), 97.6%; in experiment [6] (setting [10]), 103%. Besides, the Her2 level in experiment [2] is 99.5% (inactive). For the same compound, the differential viability (reversal) in experiment [6] (H69AR cells + 2 uM doxorubicin) is 5.64% (inactive). Besides, the inhibition in experiment [7] was -2.89% (inactive); in experiment [8], 4.1% (inactive).
As to `CC(C)C(=O)Nc1ccc2c(c1)nc1n2CCSC1`, the viability in experiment [1] was 104%; in experiment [3], 104% (inactive); in experiment [4], 111% (inactive); in experiment [5], 95.4% (inactive); in experiment [6] (setting [9]), 85%; in experiment [6] (setting [10]), 95.4%. Further, the Her2 level in experiment [2] was 95% (inactive). In addition, the differential viability (reversal) in experiment [6] (H69AR cells + 2 uM doxorubicin) is 10.4% (inactive). For the same compound, the results for the inhibition in experiment [7] and in experiment [8] were -0.78% (inactive) and -6.83% (inactive), respectively.
Consider `CC(C)c1nnc(NC(=O)c2cnccn2)s1`, for which the viability in experiment [1] is 87.5%; in experiment [3], 87.5% (inactive); in experiment [4] it was 104% (inactive); in experiment [5], 92.2% (inactive); in experiment [6] (setting [9]), 92.3%; in experiment [6] (setting [10]), 92.2%. The Her2 level in experiment [2] was 88.5% (inactive). In experiment [6] (H69AR cells + 2 uM doxorubicin), the differential viability (reversal) was -0.1% (inactive). Also, the inhibition in experiment [7] was -3.65% (inactive); in experiment [8], -2.46% (inactive).
Consider `CC(C)(C)c1cc(CCC(=O)N2CCNCC2)c(C(C)(C)C)cc1O`, for which the viability in experiment [1] is 106%; in experiment [3] it was 106% (inactive); in experiment [4], 82.9% (inactive); in experiment [5] it was 98.3% (inactive); in experiment [6] (setting [9]), 90.3%; in experiment [6] (setting [10]) it was 98.3%. Also, in experiment [2], the Her2 level is 85.5% (inactive). Besides, the differential viability (reversal) in experiment [6] (H69AR cells + 2 uM doxorubicin) is 8% (inactive). For the same compound, the inhibition in experiment [7] was -0.26% (inactive); in experiment [8], -2.46% (inactive).
Take `COC(=O)c1sc(S(=O)(=O)Nc2ccc3cn[nH]c3c2)c(C(=O)OC)c1C`: the viability in experiment [1] was 97%; in experiment [3], 97% (inactive); in experiment [4], 77.6% (inactive); in experiment [5], 78.2% (inactive); in experiment [6] (setting [9]), 90.6%; in experiment [6] (setting [10]), 78.2%. Further, the Her2 level in experiment [2] was 93.5% (inactive). The differential viability (reversal) in experiment [6] (H69AR cells + 2 uM doxorubicin) is -12.4% (inactive). Moreover, the inhibition was -2.5% (inactive) in experiment [7] and -6.55% (inactive) in experiment [8].
For `Cc1ccc(NC2=NC(c3ccccc3)n3c(nc(C)cc3=O)N2)cc1` (stereo not given), the viability was 86.5% in experiment [1]; 86.5% (inactive) in experiment [3]; 93.5% (inactive) in experiment [4]; 88.5% (inactive) in experiment [5]; 77.2% in experiment [6] (setting [9]); 88.5% in experiment [6] (setting [10]). Moreover, the Her2 level in experiment [2] is 82% (inactive). In addition, the differential viability (reversal) in experiment [6] (H69AR cells + 2 uM doxorubicin) is 11.3% (inactive). The values for the inhibition in experiment [7] and in experiment [8] were -2.11% (inactive) and 2.55% (inactive), respectively.
For `COc1ccc2[nH]c(=O)c(CNC3CCCCC3)cc2c1`, the viability in experiment [1] is 101%; in experiment [3] it was 101% (inactive); in experiment [4], 115% (inactive); in experiment [5], 89.5% (inactive); in experiment [6] (setting [9]) it was 84.5%; in experiment [6] (setting [10]), 89.5%. For the same compound, the Her2 level in experiment [2] was 93% (inactive). Moreover, the differential viability (reversal) in experiment [6] (H69AR cells + 2 uM doxorubicin) was 5% (inactive). Besides, the inhibition in experiment [7] was -4.16% (inactive); in experiment [8] it was 0.5% (inactive).
For the compound `CCOCCCNC(=O)CCNS(=O)(=O)c1ccc(C)cc1`, the viability was 102% in experiment [1]; 102% (inactive) in experiment [3]; 89.9% (inactive) in experiment [4]; 105% (inactive) in experiment [5]; 96.7% in experiment [6] (setting [9]); 105% in experiment [6] (setting [10]). Besides, in experiment [2], the Her2 level was 108% (inactive). Also, the differential viability (reversal) in experiment [6] (H69AR cells + 2 uM doxorubicin) is 8.21% (inactive). Moreover, the inhibition in experiment [7] is -3.03% (inactive); in experiment [8], -5.5% (inactive).
Take `Cc1ccc(Br)cc1S(=O)(=O)N1CCN(c2ccccc2)CC1`: the viability is 93.5% in experiment [1]; 93.5% (inactive) in experiment [3]; 76.2% (inactive) in experiment [4]; 79.4% (inactive) in experiment [5]; 84.5% in experiment [6] (setting [9]); 79.4% in experiment [6] (setting [10]). Besides, the Her2 level in experiment [2] was 116% (inactive). Besides, the differential viability (reversal) in experiment [6] (H69AR cells + 2 uM doxorubicin) was -5.03% (inactive). The inhibition in experiment [7] is 1.17% (inactive); in experiment [8], -8.5% (inactive).
As to `Cc1onc(-c2c(Cl)cccc2Cl)c1C(=O)N1CCc2ccccc21`, the viability was 97% in experiment [1]; 97% (inactive) in experiment [3]; 68.1% (inactive) in experiment [4]; 61.6% (inactive) in experiment [5]; 85.9% in experiment [6] (setting [9]); 61.6% in experiment [6] (setting [10]). For the same compound, in experiment [2], the Her2 level is 91.5% (inactive). Further, the differential viability (reversal) in experiment [6] (H69AR cells + 2 uM doxorubicin) is -24.3% (inactive). For the same compound, the figures for the inhibition in experiment [7] and in experiment [8] were -0.93% (inactive) and 2.74% (inactive), respectively.

One may read the viability as a read-out of living cells in per cent, often relative to untreated cells. The inhibition is the relative decrease from the control value, in per cent.
